Activity calls are given as the source filed them. No cut-off for these calls is given here.
Experiments:
Mus musculus [1] = test: Inhibition of morphine-induced analgesia in Swiss Webster mouse assessed as change in morphine ED50 at 2.4 nmol, icv after 2 hrs by tail flick test; type: functional, organism-based
Mus musculus [2] = test: Effect on development of dependence to morphine in Swiss Webster mouse assessed as increase in naloxone ED50 for eliciting withdrawal jumping at 0.24 nmol, icv after 24 hrs relative to control; type: functional, organism-based
Outline: (§1)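 Male Swiss Webster mice, 20-25 g. Given icv injection (4 µL saline vehicle) immediately after sc implantation of a 50 mg morphine or placebo pellet. At 24 and 72 h, naloxone given sc (10 mL/kg saline) and ED50 taken for precipitated withdrawal jumping (Way method). Groups of 4-5 mice per ED50.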

Mus musculus [3] = test: Effect on development of dependence to morphine in Swiss Webster mouse assessed as increase in naloxone ED50 for eliciting withdrawal jumping at 0.24 nmol, icv after 72 hrs relative to control; type: functional, organism-based; outline: as §1
Mus musculus [4] = test: Toxicity in icv dosed Swiss Webster mouse assessed as lethargic behavior; type: organism-based; settings: in vivo, icv_or_intrathecal
Outline: (§2)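 Male Swiss Webster mice, 20-25 g, observed after icv injection in 4 µL saline. Recorded: lethality and preceding tonic convulsions within 1.5 h, lethargy, startle reflex to hand clap, locomotor activity, and tail-flick latency.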

Mus musculus [5] = test: Toxicity in Swiss Webster mouse assessed as tonic convulsions at 4.8 nmol, icv; type: organism-based; settings: in vivo, icv_or_intrathecal; outline: as §2
Mus musculus [6] = test: Toxicity in icv dosed Swiss Webster mouse assessed as decrease in locomotor activity; type: organism-based; settings: in vivo, icv_or_intrathecal; outline: as §2
Mus musculus [7] = test: Toxicity in Swiss Webster mouse assessed as lethality at 4.8 nmol, icv after 1.5 hrs; type: organism-based; settings: in vivo, icv_or_intrathecal; outline: as §2
Mus musculus [8] = test: Toxicity in icv dosed Swiss Webster mouse assessed as change in tail flick latency; type: organism-based; settings: in vivo, icv_or_intrathecal; outline: as §2
Mus musculus [9] = test: Toxicity in icv dosed Swiss Webster mouse assessed as suppression of startle reflex to loud and abrupt auditory stimulus; type: organism-based; settings: in vivo, icv_or_intrathecal; outline: as §2
Mus musculus [10] = test: Toxicity in Swiss Webster mouse assessed as mortality at 2.4 nmol, icv; type: organism-based; settings: in vivo, icv_or_intrathecal; outline: as §2
Mus musculus [11] = test: Analgesic activity in Swiss Webster mouse at 4 nmol, icv after 10 to 120 mins by tail flick test; type: functional, organism-based
Outline: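 Male Swiss Webster mice, 20-25 g. Compound given icv in 4 µL saline (working solution from ethanol/0.05 N HCl stock, evaporated under nitrogen). Agonist activity read by modified D'Amour-Smith tail-flick at intervals out to 2 h post-injection. Saline icv controls given in the same volume.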

Mus musculus [12] = test: Toxicity in Swiss Webster mouse assessed as lethargic behavior at 4 nmol, icv; type: organism-based; settings: in vivo, icv_or_intrathecal; outline: as §2

SMILES | inhibition (Mus musculus [1]) | Activity (Mus musculus [2]) | Activity (Mus musculus [3]) | Activity (Mus musculus [4]) | Activity (Mus musculus [5]) | Activity (Mus musculus [6]) | Activity (Mus musculus [7]) | Activity (Mus musculus [8]) | Activity (Mus musculus [9]) | Activity (Mus musculus [10]) | Activity (Mus musculus [11]) | Activity (Mus musculus [12])
O=C1CC[C@@]2(O)[C@H]3Cc4ccc(O)c5c4[C@@]2(CCN3CC2CC2)[C@H]1O5 | inactive | inactive | inactive |  |  |  |  |  |  |  |  | 
Oc1ccc2c3c1O[C@H]1[C@H](N(CCCl)CCCl)CC[C@@]4(O)[C@@H](C2)N(CC2CC2)CC[C@]314 |  |  |  | Toxic | Toxic | Toxic | Toxic | Non-toxic | Non-toxic | Toxic |  | 
O=C(O)CCCc1ccc(N(CCCl)CCCl)cc1 [CHLORAMBUCIL] | inactive |  |  |  |  | Toxic |  | Non-toxic | Non-toxic |  | inactive | Toxic

— ChEMBL document CHEMBL3228038 (J Med Chem, 1979)
